Laboratory results taken from ChEMBL document CHEMBL1127542, “Inhibitors of acyl-CoA:cholesterol O-acyl transferase (ACAT) as hypocholesterolemic agents. 8. Incorporation of amide or amine functionalities into a series of disubstituted ureas and carbamates. Effects on ACAT inhibition in vitro and efficacy in vivo” (J Med Chem, 1994).

Columns and labels:
[1] = biological target: Sterol O-acyltransferase 1 (Oryctolagus cuniculus); assay: In vitro inhibition of rabbit intestinal acyl coenzyme A:cholesterol acyltransferase using [1-14C]oleolyl-CoA
Rattus norvegicus = species on record: Rattus norvegicus; assay: Percent change in total cholesterol in cholic acid (0.5%)-cholesterol (1.5%)-peanut oil (5.5%)-fed rats; type: functional
Procedure, shortened: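 Acute screen: rats given a single gavage dose, 50 mg/kg standard unless noted, suspended in carboxymethylcellulose plus Tween-20 in water, then a single high-fat, high-cholesterol meal (0.5% cholic acid, 1.5% cholesterol, 5.5% peanut oil). Overnight rise in plasma total cholesterol measured as % change versus control. Stomachs checked for food. ANOVA with Fisher's multiple range test, p<0.05.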

Row | Compound | IC50 [1] [nM] | Change (Rattus norvegicus) [%]
1 | CC(C)c1cccc(C(C)C)c1NC(=O)NCC(NCc1ccc(N(C)C)cc1)c1ccccc1 (stereo in doubt; 9n(+)) | 60 | -56
2 | COc1ccc(CNC(CNC(=O)Nc2c(C(C)C)cccc2C(C)C)c2ccccc2)cc1 (racemic) | 48 | -54
3 | CC(C)c1cccc(C(C)C)c1NC(=O)NCC(NCc1ccncc1)c1ccccc1 (single isomer, unassigned; (+)) | 1200 | -19
4 | COc1ccc(CNC(CCSC)CNC(=O)Nc2c(C(C)C)cccc2C(C)C)cc1 (single isomer, unassigned; (+)) | 490 | -31
5 | CC(C)c1cccc(C(C)C)c1NC(=O)NCC(NCC1CC1)c1ccccc1 (single isomer, unassigned; (-)) | 64 | -51
6 | Cc1ccc(CNC(CNC(=O)Nc2c(C(C)C)cccc2C(C)C)c2ccccc2)cc1 (racemic) | 52 | -45
7 | CC(C)c1cccc(C(C)C)c1NC(=O)NCC(NC(=O)c1ccco1)c1ccccc1 (stereo unspecified) | 440 | -37
8 | CC(C)c1cccc(C(C)C)c1NC(=O)NCC(NC(=O)c1cc2ccccc2[nH]1)c1ccccc1 (stereo unspecified) | 2300 | -3
9 | CCCCCCC(=O)NC(COC(=O)Nc1c(C(C)C)cccc1C(C)C)c1ccccc1 (single isomer, unassigned; (+)) | 5100 | 
10 | CC(C)c1cccc(C(C)C)c1NC(=O)NCC(Cc1ccccc1)NCc1ccccc1O (stereo unspecified) | 410 | -37
11 | CCCCCCCCCCCC(=O)NC(COC(=O)Nc1c(C(C)C)cccc1C(C)C)c1ccccc1 (stereo unspecified) | 200 | -16
12 | CC(C)c1cccc(C(C)C)c1NC(=O)NCC(CNCc1ccccc1)c1ccccc1 (stereo unspecified) | 160 | -46
13 | CC(C)c1cccc(C(C)C)c1NC(=O)NCC(NC(=O)c1ccccn1)c1ccccc1 (stereo unspecified) | 80 | -24
14 | CC(C)c1cccc(C(C)C)c1NC(=O)NCC(NCc1cccc([N+](=O)[O-])c1)c1ccccc1 (single isomer, unassigned; (-)) | 45 | -32
15 | COc1ccc(CNC(CNC(=O)Nc2c(C(C)C)cccc2C(C)C)c2ccccc2)cc1 (stereo in doubt; 9m(+)) | 70 | -36
16 | CCCCCCCCCCCCCCCCCC(=O)NC(CNC(=O)Nc1c(C(C)C)cccc1C(C)C)c1ccccc1 (stereo unspecified) | 1700 | 8
17 | CC(C)c1cccc(C(C)C)c1NC(=O)NCC(NCc1ccccc1C(F)(F)F)c1ccccc1 (single isomer, unassigned; (-)) | 45 | -42
18 | CCCC(CCC)(CNC(=O)Nc1c(C(C)C)cccc1C(C)C)NC(=O)c1ccc(OC)cc1 | 90 | -25
19 | CC(C)c1cccc(C(C)C)c1NC(=O)NCC(NCc1cccs1)c1ccccc1 (single isomer, unassigned; (+)) | 51 | -19
20 | CC(C)c1cccc(C(C)C)c1OC(=O)NCC(NC(=O)OC(C)(C)C)c1ccccc1 (single isomer, unassigned; (-)) | 430 | 20
21 | CC(C)c1cccc(C(C)C)c1NC(=O)NCC(NCc1ccc(O)c(CN(C)C)c1)c1ccccc1 (single isomer, unassigned; (-)) | 490 | -46
22 | CC(C)c1cccc(C(C)C)c1NC(=O)NCC(NCc1ccccc1)c1ccccc1 (stereo in doubt; 9k(+)) | 53 | -41
23 | CC(C)c1cccc(C(C)C)c1NC(=O)NCC(NC(=O)CCCCCN(CCO)CCO)c1ccccc1 (stereo unspecified) | 2800 | -4

Row | Compound | IC50 [1] [nM] | Change (Rattus norvegicus) [%]
24 | COc1ccc(CNC(CNC(=O)Nc2c(C(C)C)cccc2C(C)C)Cc2ccccc2)cc1 (single isomer, unassigned; (-)) | 270 | -30
25 | CC(C)c1cccc(C(C)C)c1NC(=O)NCC(CN(Cc1ccccc1)Cc1ccccc1)c1ccccc1 (stereo unspecified) | 7600 | 
26 | CC(C)c1cccc(C(C)C)c1NC(=O)NCC(NCc1ccc(N(C)C)cc1)c1ccccc1 (single isomer, unassigned; (-)) | 150 | -45
27 | CCCCC(=O)NC(CNC(=O)Nc1c(C(C)C)cccc1C(C)C)c1ccccc1 (stereo unspecified) | 430 | -8
28 | CC(C)c1cccc(C(C)C)c1NC(=O)OCC(NC(=O)OC(C)(C)C)c1ccccc1 (stereo unspecified) | 2500 | 
29 | CC(C)c1cccc(C(C)C)c1NC(=O)NCC(NCc1ccco1)c1ccccc1 (single isomer, unassigned; (+)) | 99 | -23
30 | COc1ccc(CNC(CNC(=O)Nc2c(C(C)C)cccc2C(C)C)CC(C)C)cc1 (stereo unspecified) | 50 | -32
31 | COc1ccc(CNC(CNC(=O)Nc2c(C(C)C)cccc2C(C)C)C(C)C)cc1 (single isomer, unassigned; (-)) | 80 | -41
32 | CC(C)c1cccc(C(C)C)c1NC(=O)NCC(NC(=O)c1cnccn1)c1ccccc1 (stereo unspecified) | 440 | -19
33 | CCCCCCCCCCNC(CNC(=O)Nc1c(C(C)C)cccc1C(C)C)c1ccccc1 (racemic) | 83 | -38
34 | CC(C)c1cccc(C(C)C)c1NC(=O)NCC(NC(=O)CCCCCBr)c1ccccc1 (stereo unspecified) | 380 | -36
35 | CC(C)c1cccc(C(C)C)c1NC(=O)NCC(NCc1ccoc1)c1ccccc1 (stereo unspecified) | 48 | -38
36 | CCCCCCCNC(CNC(=O)Nc1c(C(C)C)cccc1C(C)C)c1ccccc1 (racemic) | 110 | -25
37 | CC(C)c1cccc(C(C)C)c1NC(=O)NCC(NCc1cccnc1)c1ccccc1 (stereo unspecified) | 370 | -26
38 | COc1ccc(C(=O)NC(C)(C)CNC(=O)Nc2c(C(C)C)cccc2C(C)C)cc1 |  | -9
39 | CCCCCNC(CNC(=O)Nc1c(C(C)C)cccc1C(C)C)c1ccccc1 (racemic) | 110 | -38
40 | CC(C)c1cccc(C(C)C)c1NC(=O)NCC(NC(=O)c1ccncc1)c1ccccc1 (stereo unspecified) | 3200 | -12
41 | CC(C)c1cccc(C(C)C)c1NC(=O)NC(CNC(=O)c1ccccc1)c1ccccc1 (stereo unspecified) | 3600 | 
42 | CC(C)c1cccc(C(C)C)c1NC(=O)NCC(NC(=O)c1cccc2ccccc12)c1ccccc1 (stereo unspecified) | 970 | -14
43 | CCCCCCCCCC(=O)NC(CNC(=O)Oc1c(C(C)C)cccc1C(C)C)c1ccccc1 (racemic) | 760 | 25
44 | CC(C)c1cccc(C(C)C)c1NC(=O)NCC(NC(=O)c1ccc2ccccc2[n+]1[O-])c1ccccc1 (stereo unspecified) | 150 | -21
45 | CC(C)c1cccc(C(C)C)c1NC(=O)NCC(NCc1ccccc1)c1ccccc1 (single isomer, unassigned; (-)) | 33 | -29
46 | COc1ccc(CNC(CNC(=O)Nc2c(C(C)C)cccc2C(C)C)c2ccccc2)cc1 (single isomer, unassigned; (-)) | 39 | -45

Row | Compound | IC50 [1] [nM] | Change (Rattus norvegicus) [%]
47 | CC(C)c1cccc(C(C)C)c1NC(=O)NCC(CN(C)Cc1ccccc1)c1ccccc1 (stereo unspecified) | > 10000 | 
48 | CCCCCCCCCCCC(=O)NC(CNC(=O)Nc1c(C(C)C)cccc1C(C)C)c1ccccc1 (stereo unspecified) | 77 | -16
49 | CC(C)c1cccc(C(C)C)c1NC(=O)NCC(NCc1ccccn1)c1ccccc1 (stereo unspecified) | 140 | -15
50 | CCCCC(=O)NCC(CNC(=O)Nc1c(C(C)C)cccc1C(C)C)c1ccccc1 (stereo unspecified) | 610 | -6
51 | COc1ccc(C(=O)NC(CNC(=O)Nc2c(C(C)C)cccc2C(C)C)c2ccccc2)cc1 (stereo unspecified) | 330 | -7
52 | CCCCCCCCCCCC(=O)NC(CNC(=O)Oc1c(C(C)C)cccc1C(C)C)c1ccccc1 (single isomer, unassigned; (-)) | 51 | 25
53 | COc1ccc(C(=O)NC(C)(CNC(=O)Nc2c(C(C)C)cccc2C(C)C)c2ccccn2)cc1 (racemic) | 610 | -23
54 | CCCCCCNC(CNC(=O)Nc1c(C(C)C)cccc1C(C)C)c1ccccc1 (racemic) | 49 | -41
55 | CCCCCCCCCC(=O)NC(CNC(=O)Nc1c(C(C)C)cccc1C(C)C)c1ccccc1 (stereo unspecified) | 590 | -29
56 | COc1ccc(C(=O)NC2(CNC(=O)Nc3c(C(C)C)cccc3C(C)C)CCCC2)cc1 | 500 | -6
57 | CC(C)c1cccc(C(C)C)c1NC(=O)NCC(CNC(=O)c1ccccn1)c1ccccc1 (stereo unspecified) | 300 | -7
58 | CC(C)c1cccc(C(C)C)c1NC(=O)NCC(NCc1ccccc1)c1ccccc1 (racemic) | 51 | -36
59 | CC(C)c1cccc(C(C)C)c1NC(=O)NCC(NC(=O)c1ccc2ccccc2n1)c1ccccc1 (stereo unspecified) | 150 | -31
60 | CCCCCCC(=O)NC(COC(=O)Nc1c(C(C)C)cccc1C(C)C)c1ccccc1 (stereo in doubt; 34a(-)) | 570 | -2
61 | COc1ccc(C(=O)NC(CNC(=O)Nc2c(C(C)C)cccc2C(C)C)C2CCCCC2)cc1 (racemic) | 250 | -15
62 | Cc1ccc(C(=O)NC(CNC(=O)Nc2c(C(C)C)cccc2C(C)C)c2ccccc2)cc1 (stereo unspecified) | 350 | -1
63 | COc1ccccc1CNC(CNC(=O)Nc1c(C(C)C)cccc1C(C)C)c1ccccc1 (single isomer, unassigned; (-)) | 45 | -23
64 | CC(C)c1cccc(C(C)C)c1NC(=O)NCC(NC(=O)c1ccc(C(F)(F)F)cc1)c1ccccc1 (stereo unspecified) | 510 | -9
65 | CC(C)c1cccc(C(C)C)c1NC(=O)NCC(NCc1ccco1)c1ccccc1 (single isomer, unassigned; (-)) | 48 | -18
66 | CC(C)c1cccc(C(C)C)c1NC(=O)OCC(NCc1ccc(N(C)C)cc1)c1ccccc1.Cl (stereo unspecified) |  | -23
67 | CCCCCCCCCCC(C)(C)C(=O)Nc1c(OC)cc(OC)cc1OC [CL-976] |  | -44
